Bioassay records deposited in PubChem by several laboratories.
PABP polyA inh = PABP poly(A) RNA binding inhibitors, primary screen, biochemical, fluorescence polarization, uHTS; Polyadenylate-binding protein 1 (Homo sapiens), P11940; calls only at 35 µM; 1% of 290,000 active; AID 2014, 2009;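 note: calls also rest on retests at 20 µM and on dose response follow-up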
eIF4H inh = human eIF4H binding inhibitors, primary screen, translation initiation inhibitor project, biochemical, uHTS, fluorescence polarization; Eukaryotic translation initiation factor 4H (Homo sapiens), Q15056; eIF4H fluorescence polarization binding assay; inhibition, % at 35 µM; 0.94% of 290,000 active; AID 2012, 2009;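 note: calls also rest on retests at 20 µM and on dose response follow-up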
IMP-1 inhibitor = IMP-1 metallo-beta-lactamase inhibitors, primary screen, biochemical, epi-absorbance readout, Pseudomonas aeruginosa enzyme; purified IMP-1, nitrocefin hydrolysis, epi-absorbance fluorescence; inhibition, % at 5.6 µM; 0.45% of 290,000 active; AID 1556, 2009;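 active = inhibition above the mean plus 3 SD of all compounds in the same screening run, cut at about 4.5% in these data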;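 note: 0% = IMP-1 with DMSO and 100% = DMSO wells lacking enzyme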
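System: purified IMP-1; amount: IMP-1 0.2 nM before substrate addition; compound: single dose, 5.6 µM; times: 25 °C, 15 min preincubation, 25 min reaction; signal: Epi-absorbance via hydrolysed-nitrocefin quenching of white-plate fluorescence, 480/530 nm, EDTA stop; benchmarks: DMSO with and without IMP-1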
PABP1 MLLE inh = inhibitors of PABP1 MLLE–PAM2 peptide binding, primary screen, biochemical, fluorescence polarization, FITC-PAM2, GST-MLLE | Polyadenylate-binding protein 1 (Homo sapiens), P11940 | inhibition, % at 20 µM | 0.36% of 360,000 active | AID 588489, 2011; in the data active = inhibition above about 35%, passing the limit was not always enough;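 note: plate controls were DMSO wells with GST-MLLE for no effect and wells lacking GST-MLLE protein for full effect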
VIM-2 inhibitor = VIM-2 metallo-beta-lactamase inhibitors, primary screen, biochemical, epi-absorbance readout, Pseudomonas aeruginosa enzyme; purified VIM-2, nitrocefin hydrolysis, epi-absorbance fluorescence; 0.89% of 290,000 active; inhibition, % at 5.6 µM;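 active = inhibition above the mean of all tested compounds plus 3 SD, cutoff set per screening run, cut at about 7.5% in these data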;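 note: red hydrolysis product quenches plate fluorescence so inhibitors raise well fluorescence; 0% = enzyme with DMSO and 100% = DMSO without enzyme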
* hit, by the source's call; i = inactive; ? = inconclusive; nt = no result given; + = active, no number. A selection: hits, their analogues and other compounds. The true share with any hit is near 2.2%. Unless noted, the rule behind the calls is not given here.

SMILES | PABP polyA inh | eIF4H inh | IMP-1 inhibitor | PABP1 MLLE inh | VIM-2 inhibitor
COc1cccc(Cn2cnc3c(sc4nc(C)cc(C)c43)c2=O)c1 | i | 2 | -2 | -6 | 5
C=CCSC1=N/C(=C\c2cc(OC)c3c(c2)OCO3)C(=O)S1 | i | 57* | -3 | -15 | 0
CC1(C(=O)NS(=O)(=O)c2ccccc2OC(F)(F)F)CCN1C(=O)c1ccccc1 (stereo unspecified) | nt | nt | nt | 10 | nt
O=c1[nH]ncc(N/N=C\c2cccs2)c1Cl | + | + | -1 | -4 | 0
CN1CCc2c(sc(/N=C/c3cccs3)c2C(N)=O)C1 | ? | ? | -4 | -5 | -1
CC(C)(C)NC(=O)CCN(/N=C/c1ccc([N+](=O)[O-])o1)C1=NS(=O)(=O)c2ccccc21 | i | 82* | -4 | -28 | -1
COc1ccc(C2CC(=O)c3cnc(NC(=O)c4ccco4)nc3C2)cc1 (stereo unspecified) | i | -8 | -4 | -5 | -4
O=C(O)C/C(=C\c1ccc2c(c1)OCO2)c1nc2ccccc2s1 | i | 5 | -2 | -11 | 8.0*
CC(=O)C(Cc1ccccc1)NC(=O)CN1c2cccc3cccc(c23)S1(=O)=O (stereo unspecified) | nt | nt | nt | -4 | nt
COc1ccc(/C=C(\C#N)C(=O)Nc2cc(S(=O)(=O)N3CCCCC3)ccc2N2CCCCC2)cc1 | i | -8 | -3 | 13 | -2
CSc1nsc(/C=C/Nc2ccc(F)cc2)c1C#N | + | 77* | -3 | -30 | -2
COc1ccc(-n2ccnc(SCC(=O)NC3CCCC3)c2=O)cc1 | i | -1 | 4.6* | 41* | 3
CCCCn1c(/C=C/c2ccco2)nc2ccccc21 | + | 52* | -4 | -21 | -4
O=c1[nH]n(-c2ccccc2)c(=O)cc1Cl | nt | nt | nt | 6 | nt
Cc1ccc(NC2Sc3ccccc3NC2=O)cc1 (stereo unspecified) | i | 6 | -4 | 27 | -3
CC1CCC(NC(=O)c2ccc(NC(=O)CC3SC(N4CCCC4)=NC3=O)cc2)CC1 (stereo unspecified) | nt | nt | nt | 4 | nt
Cc1sc2ncnc(NCc3cccs3)c2c1C | i | -10 | -1 | -4 | 1
Oc1ccc(N=Cc2ccc(O)c(O)c2)cc1 | + | 106* | -5 | 4 | -3
CS(=O)(=O)N1CCN(C(=O)C(Sc2ccccc2)c2ccccc2)CC1 (stereo unspecified) | i | -7 | -1 | 43* | 0
CCC(SC1=NCCS1)C(=O)Nc1ccc(S(N)(=O)=O)cc1 (stereo unspecified) | i | 7 | -3 | 41* | -2
CN1CCc2c(OCc3ccc(F)cc3)cccc2C1=O | i | -2 | 23* | 1 | 1
O=C(COC(=O)C1CCN(c2ccc(C(F)(F)F)cn2)CC1)NCc1ccc(F)cc1 | nt | nt | nt | 0 | nt
Cc1ccn(C)c(=N)c1 | + | + | -2 | -89 | 0
CCCCCc1ccc(C(=O)CCCC)c(=S)[nH]1 | i | 7 | -1 | 38* | -2
COC(=O)c1c(NC(=O)CC2Nc3cc(C)c(C)cc3NC2=O)sc(C)c1C (stereo unspecified) | + | 86* | 4.6* | -72 | -1
SMILES | PABP polyA inh | eIF4H inh | IMP-1 inhibitor | PABP1 MLLE inh | VIM-2 inhibitor
CCSc1nnc(NC(=O)[C@@H](NC(=O)c2ccccc2F)C(C)C)s1 | i | -1 | 0 | -3 | 1
C=CCOc1ccccc1CN1CCC(Oc2cc(C(=O)NC3CC3)ccc2OC)CC1 | i | -8 | -4 | -8 | -4
O=C(NCc1ccco1)c1ccc(S(=O)(=O)N2CCOCC2)cc1 | + | 79* | -3 | 27 | -4
CCNc1nc2[nH]c(=O)c3c(c2s1)OC(N)=C(C#N)C3c1ccc(C)cc1 (stereo unspecified) | + | ? | -1 | -8 | -1
Clc1ccccc1CSc1nnc([C@@H]2CCCN2)o1 | i | 15 | 2 | -26 | 0
Cc1cc(C)n2cc(CSc3nc4ccccc4s3)nc2n1 | i | -2 | -1 | 1 | 10*
Cc1cc(SCC(=O)N/N=C/c2ccc(O)c(O)c2O)c(C)cc1Br | + | 93* | 0 | 12 | -6
COc1ccc(-n2c(C)cc(/C=C(\C#N)C(=O)NCc3ccco3)c2C)cc1 | + | 57 | -2 | 14 | -2
